An excerpt weighted towards active compounds, which were near 3.7% of everything screened.
NPY-Y1 antag = NPY-Y1 (human) receptor antagonism | inhibition, % at 3.6 µM | hit rate 1% among 200,000 | HEK293-CNG Y1 cells, membrane potential fluorescence; NPY at EC95, then isoproterenol;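 active = inhibition above the campaign mean inhibition of all tested compounds plus 3 SD, cut at about 20% in these data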;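 note: 0% = DMSO wells given NPY plus isoproterenol and 100% = isoproterenol alone without NPY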
Target sequence (P25929 whole entry, looked up): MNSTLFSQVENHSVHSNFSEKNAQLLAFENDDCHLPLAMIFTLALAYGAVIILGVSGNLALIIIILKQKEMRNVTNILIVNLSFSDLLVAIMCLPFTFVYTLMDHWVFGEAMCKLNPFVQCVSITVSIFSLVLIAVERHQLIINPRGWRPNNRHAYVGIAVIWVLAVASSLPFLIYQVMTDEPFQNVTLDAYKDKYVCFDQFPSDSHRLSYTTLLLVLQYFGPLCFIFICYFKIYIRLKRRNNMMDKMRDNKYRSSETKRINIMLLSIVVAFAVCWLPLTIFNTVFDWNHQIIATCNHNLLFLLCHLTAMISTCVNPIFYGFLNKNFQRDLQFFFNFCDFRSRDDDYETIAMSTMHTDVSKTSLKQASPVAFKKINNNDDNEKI
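Assay system: HEK293 cells with Y1 receptor plus CNG channel | Probe or stimulus: NPY (25 nM), isoproterenol (1 µM), Ro 20-1724 (25 µM) | Timing: Compound incubation 1 h at room temperature, readout 45 min post-stimulation | Measured by: Membrane-potential fluorescent dye readout | Benchmarks: High control isoproterenol alone, low control NPY with isoproterenol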
Cl transport mod = modulators of human KCC2 chloride dependent transport; B-score of Tl+ flux slope (higher = more flux/activation; lower = inhibition) at 10 µM; KCC2 cells, thallium flux FluoZin-2 fluorescence; AID 1456; Q9H2X9; hit rate 2.2% among 190,000;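 active = thallium flux slope and its plate-corrected score both differing from the plate sample mean at a set confidence after two filtering rounds, in either direction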;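 note: slope of fluorescence scaled to starting intensity during 10 to 20 s after thallium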
Furin inhibitor = human furin inhibition. purified furin, fluorogenic substrate cleavage. hit rate 0.061% among 220,000. AID 463115. inhibition, % at 20 µM or 30 µM. P09958; in the data active = inhibition above about 25%
NPY1 pot ag = human NPY-Y1 potentiation or agonism, primary screen; P25929; NPY-Y1 expressing cells, potentiator/agonist activation; activation, % at 3.6 µM; hit rate 0.37% among 220,000; AID 1304; in the data active = activation above about 33%, passing the limit was not always enough;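 note: cells stimulated with NPY at EC10 then isoproterenol at EC100; 0% = low agonist plus stimulus and 100% = saturating agonist plus stimulus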
NPY2 pot ag = human NPY-Y2 potentiation or agonism, primary screen; activation, % at 3.6 µM; hit rate 0.45% among 220,000; cells expressing NPY-Y2, potentiator/agonist read-out; in the data active = activation above about 27%;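 note: cells stimulated with NPY near EC25 plus isoproterenol at EC100; 0% = vehicle plus submaximal agonist and 100% = vehicle plus saturating agonist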
NPY Y2 blocker = blocks the human neuropeptide Y Y2 receptor. NPY-Y2 expressing cells, antagonist mode. P49146. hit rate 0.99% among 140,000. inhibition, % at 2.7 µM; in the data active = inhibition above about 17%;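 note: 0% = vehicle with agonist challenge and 100% = reference antagonist with challenge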
KCC2 secondary = confirmation of human KCC2 transport modulators. hit rate 15% among 3,700. normalised thallium flux (F/F0 slope) at 10 µM. HEK293-KCC2, thallium flux, FluoZin2 fluorescence; active compounds read high. shares compounds with Cl transport mod. AID 1713;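 active = thallium flux slope above the same plate's solvent-only control mean plus 3 SD; inconclusive = the two replicate wells disagree; inactive = no significant difference from solvent-only control wells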
KCC2 bumet counter = thallium flux despite bumetanide block in KCC2 cells, secondary assay 3 | shares compounds with Cl transport mod | HEK293-KCC2 + bumetanide/ouabain, thallium flux FluoZin2; active compounds read high | normalized thallium flux at 10 µM | hit rate 49% among 3,700 | AID 1714;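 active = thallium entry rate above the same plate's blocked-transporter control wells by more than 3 SD; inconclusive = the two repeat wells disagree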;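 note: raw slope of fluorescence over initial fluorescence between 10 and 20 s after thallium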
KCC2 secondary2 = KCC2 (human) modulation, second secondary assay; shares compounds with Cl transport mod; HEK293-KCC2, thallium flux FluoZin2 fluorescence; actives lie on both sides; F/F0 rise rate, 10–20 s post-thallium; normalized thallium flux at 10 µM; hit rate 23% among 3,700; AID 1715;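 active = thallium flux slope more than 3 SD above or below the plate's solvent-only control mean, mostly below; inconclusive = the two repeat wells disagreed; inactive = no significant shift from solvent-only controls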;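 note: raw slope with 0.1% DMSO as baseline and bumetanide as block control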
HEK293 Tl flux = acts in parental HEK cells, KCC2 counter-screen; AID 1716; thallium flux rate (normalised fluorescence) at 10 µM; HEK293 parental cells, thallium flux FluoZin2, ouabain; baseline-ratio fluorescence slope, 10–20 s after thallium; shares compounds with Cl transport mod; hit rate 46% among 3,700;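 active = thallium flux rate significantly above the same plate's solvent-only control wells, beyond their mean plus 3 SD; inconclusive = the two replicate wells gave conflicting results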
KCC2 retest ouab = confirmation of human KCC2 modulators with ouabain; shares compounds with Cl transport mod; HEK293-KCC2, thallium flux FluoZin2 fluorescence; bidirectional: low = inhibitor, high = activator; raw Tl+ flux slope (below DMSO = inhibition, above = activation) at 10 µM; hit rate 48% among 3,700;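 active = thallium flux slope beyond 3 SD from same-plate DMSO control mean in most replicates, usually higher, sometimes lower; inconclusive = repeat tests gave conflicting results; inactive = no significant difference from controls in most replicates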;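 note: slope of initial-normalized fluorescence between seconds 10 and 20 after thallium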
HEK counter2 = acts in parental HEK cells, second KCC2 counter-screen; HEK293 parental, thallium flux FluoZin-2 fluorescence slope; thallium flux slope at 10 µM; shares compounds with Cl transport mod; hit rate 33% among 3,700;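 active = thallium flux slope above the same plate's solvent-control mean plus 3 SD in both duplicate wells; inconclusive = duplicate wells that disagreed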;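 note: run without ouabain in cells lacking the KCC2 cotransporter; slope of fluorescence scaled to its starting value between 10 and 20 s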
* hit, by the source's call.

`O=C(NC(NNc1ccc([N+](=O)[O-])cc1)(C(F)(F)F)C(F)(F)F)c1ccccc1Cl` gave NPY-Y1 antag 1.0, Cl transport mod -0.104, Furin inhibitor -15.0, NPY1 pot ag -3.3, NPY2 pot ag -8.9 and NPY Y2 blocker 0.8.
For O=C(Oc1c(CN2CCOCC2)cc(Cl)c2cccnc12)c1cccs1 the results were NPY-Y1 antag -0.2, Cl transport mod -0.389, Furin inhibitor -27.1, NPY1 pot ag 4.6 and NPY2 pot ag 4.5.
`O=C(O)C1=C(C(=O)Nc2cc(C(F)(F)F)ccc2Cl)CCCC1` gave NPY-Y1 antag 6.9, Cl transport mod 0.531, Furin inhibitor -16.7, NPY1 pot ag 7.9 and NPY2 pot ag -6.5.
`Cn1cnnc1SCCOc1ccc(Cl)cc1` gave NPY-Y1 antag 1.2, Furin inhibitor -26.3, NPY1 pot ag 20.1 and NPY2 pot ag -13.6.
Screening Cc1ccc(N(CC(=O)NC(C)(C)C)C(=O)CNC(=O)c2cccs2)cc1C returned NPY-Y1 antag 3.6, Cl transport mod 1.55, Furin inhibitor -28.3, NPY1 pot ag 12.8 and NPY2 pot ag 0.4.
Screening S=c1[nH]nc(-c2ccccn2)n1/N=C/c1ccc(-c2ccccc2Br)o1 returned NPY-Y1 antag 7.0, Cl transport mod 84.4*, Furin inhibitor -17.0, NPY1 pot ag -6.4, NPY2 pot ag -4.2, KCC2 secondary 0.00596, KCC2 bumet counter 0.135*, KCC2 secondary2 0.168*, HEK293 Tl flux 0.138*, KCC2 retest ouab 0.136* and HEK counter2 0.155*.
CC(=O)NCC1CCCN(c2nc3nonc3nc2N(C)Cc2ccccc2)C1 (stereo unspecified) was read as NPY-Y1 antag -0.6, Cl transport mod -7.04*, Furin inhibitor -17.7, NPY1 pot ag -10.9, NPY2 pot ag -8.2, KCC2 secondary 0.00977, KCC2 bumet counter 0.00654, KCC2 secondary2 0.0292*, HEK293 Tl flux 0.00438, KCC2 retest ouab 0.0158* and HEK counter2 0.0115.
`Cc1ccc(C(C(=O)NCc2ccco2)N(C(=O)Cc2cccs2)c2cccnc2)cc1` (stereo unspecified) gave NPY-Y1 antag -0.3, Cl transport mod -0.431, Furin inhibitor -24.2, NPY1 pot ag 1.5 and NPY2 pot ag 6.4.
Screening COc1ccc(NC(=O)C(=O)N/N=C/c2cccnc2)c(OC)c1 returned NPY-Y1 antag 1.1, Cl transport mod 7.75*, Furin inhibitor -3.1, NPY1 pot ag 14.5, NPY2 pot ag -4.5, NPY Y2 blocker -1.6, KCC2 secondary 0.00582, KCC2 bumet counter inconclusive, KCC2 secondary2 0.0299, HEK293 Tl flux 0.00861, KCC2 retest ouab 0.0205 and HEK counter2 0.0117.
Cc1cccc2cc(C#N)c(N3CCN(C)CC3)nc12 was read as NPY-Y1 antag 14.9, Furin inhibitor -19.6, NPY1 pot ag -54.4, NPY2 pot ag -33.4 and NPY Y2 blocker 8.6.
Screening C/C(=N\NC(=O)c1cccnc1)c1cc2ccccc2o1 returned NPY-Y1 antag -9.5, Cl transport mod 8.51*, Furin inhibitor -5.9, NPY1 pot ag 6.4, NPY2 pot ag 3.7, KCC2 secondary 0.00772, KCC2 bumet counter 0.027*, KCC2 secondary2 0.0324, HEK293 Tl flux 0.0122*, KCC2 retest ouab inconclusive and HEK counter2 inconclusive.

Bioassay records (PubChem)
